{"source": "ChEMBL document CHEMBL1121364", "about": "“Nucleoside conjugates as potential antitumor agents. 3. Synthesis and antitumor activity of 1-(beta-D-arabinofuranosyl)cytosine conjugates of corticosteroids” (1980)", "key": {"L1210 [1]": {"tested_on": "L1210", "assay": "Antitumor activity in the mice with intraperitoneal implanted L1210 lymphoid leukemia at the dose of 75 mg/kg/day x 5 was determined as mean survival of treated group compared to untreated; 28.5/9.5", "assay_type": "functional, Mus musculus"}, "L1210 [2]": {"tested_on": "L1210", "assay": "Antitumor activity in the mice with intraperitoneal implanted L1210 lymphoid leukemia at the dose of 25 mg/kg/day x 5 was determined as mean survival of treated group compared to untreated; 18/9.5", "assay_type": "functional, Mus musculus", "how_it_was_run": "(§1)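 C3D2F1/J female mice (C3H/HeJ female × DBA/2J male), groups of six to eight, average weight 25 g. Inoculated ip with 1 × 10^6 L1210 ascites cells taken from DBA/2Ha donor mice bearing 3-5 day old tumors. Compounds were dissolved in 0.154 N NaOH, neutralized with 0.154 N HCl (final 0.9% NaCl), and given ip daily for 5 days from 24 h post-implant. Median survival T/C; ILS = (T/C − 1) × 100; 30-day survivors counted.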"}, "L1210 [3]": {"tested_on": "L1210", "assay": "Antitumor activity in the mice with intraperitoneal implanted L1210 lymphoid leukemia at the dose of 50 mg/kg/day x 5 was determined as mean survival of treated group compared to untreated; 20.5/8.5", "assay_type": "functional, Mus musculus"}, "L1210 [4]": {"tested_on": "L1210", "assay": "Antitumor activity in the mice with intraperitoneal implanted L1210 lymphoid leukemia at the dose 100 mg/kg/day x 5 was determined as percentage increase in the life span as compared with control tumor bearers", "assay_type": "functional", "settings": "Mus musculus, L1210, ip", "how_it_was_run": "(§2)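 Female C3D2F1/J mice (C3H/HeJ × DBA/2J), groups of six to eight, average weight 25 g. Each mouse got 1 × 10^6 L1210 ascites cells ip, taken from DBA/2Ha donor mice bearing 3-5 day tumors. Compound was dissolved in 0.154 N NaOH and neutralized with 0.154 N HCl (final 0.9% NaCl). Dosed ip daily ×5, starting 24 h after implant. Recorded body weight change on day 8, survival range, median survival and 30-day survivors. ILS = (T/C − 1) × 100.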"}, "L1210 [5]": {"tested_on": "L1210", "assay": "Antitumor activity in mice with intraperitoneal implanted L1210 lymphoid leukemia at the dose 75 mg/kg/day x 5 was determined as weight change (g/mouse) on 8th day", "assay_type": "functional", "how_it_was_run": "(§3)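 C3D2F1/J female mice (C3H/HeJ × DBA/2J), groups of six to eight, average 25 g, inoculated ip with 1 × 10^6 L1210 ascites cells taken from DBA/2Ha donor mice carrying 3-5 day tumors. Compound dissolved in 0.154 N NaOH, then neutralized with 0.154 N HCl to give 0.9% NaCl. Given ip daily for 5 consecutive days starting 24 h after implantation. Body weight change per mouse recorded on day 8.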"}, "L1210 [6]": {"tested_on": "L1210", "assay": "In Vitro evaluation for the antiproliferative activity by observing the growth inhibition of L1210 lymphoid leukemia cells in culture at 72 hour", "assay_type": "functional, Mus musculus", "how_it_was_run": "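Growth of L1210 lymphoid leukemia cells in culture measured by Trypan blue exclusion of viable cells after 72 h of drug exposure. ED50 is the concentration giving 50% growth inhibition. In some runs the compound was first preincubated in medium at 37 °C for 24 or 48 h before the assay.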"}, "L1210 [7]": {"tested_on": "L1210", "assay": "Antitumor activity in mice with intraperitoneal implanted L1210 lymphoid leukemia at the dose 100 mg/kg/day x 5 was determined as weight change (g/mouse) on 8th day", "assay_type": "functional", "how_it_was_run": "as §3"}, "L1210 [8]": {"tested_on": "L1210", "assay": "Antitumor activity in mice with intraperitoneal implanted L1210 lymphoid leukemia at the dose 25 mg/kg/day x 5 was determined as weight change (g/mouse) on 8th day", "assay_type": "functional", "how_it_was_run": "as §3"}, "L1210 [9]": {"tested_on": "L1210", "assay": "Antitumor activity in mice with intraperitoneal implanted L1210 lymphoid leukemia at the dose 50 mg/kg/day x 5 was determined as weight change (g/mouse) on 8th day", "assay_type": "functional", "how_it_was_run": "as §3"}, "L1210 [10]": {"tested_on": "L1210", "assay": "Antitumor activity in the mice with intraperitoneal implanted L1210 lymphoid leukemia at the dose 100 mg/kg/day x 5 was determined and number of animals survived on 30 th day were reported; 0/6", "assay_type": "functional, Mus musculus", "how_it_was_run": "as §2"}, "L1210 [11]": {"tested_on": "L1210", "assay": "Antitumor activity in the mice with intraperitoneal implanted L1210 lymphoid leukemia at the dose 18.7 and 26.6 mg/kg/day x 5 was determined and number of animals survived on 30 th day were reported; 0/8", "assay_type": "functional, Mus musculus", "how_it_was_run": "as §2"}, "L1210 [12]": {"tested_on": "L1210", "assay": "Antitumor activity in the mice with intraperitoneal implanted L1210 lymphoid leukemia at the dose 25 mg/kg/day x 5 was determined and number of animals survived on 30 th day were reported; 0/8", "assay_type": "functional, Mus musculus", "how_it_was_run": "as §2"}, "L1210 [13]": {"tested_on": "L1210", "assay": "Antitumor activity in the mice with intraperitoneal implanted L1210 lymphoid leukemia at the dose 50 mg/kg/day x 5 was determined as Survival time in days; Range is 14-23 days", "assay_type": "functional, Mus musculus", "how_it_was_run": "as §2"}, "L1210 [14]": {"tested_on": "L1210", "assay": "Antitumor activity in the mice with intraperitoneal implanted L1210 lymphoid leukemia at the dose 50 mg/kg/day x 5 was determined and number of animals survived on 30 th day were reported; 0/8", "assay_type": "functional, Mus musculus", "how_it_was_run": "as §2"}, "L1210 [15]": {"tested_on": "L1210", "assay": "Antitumor activity in the mice with intraperitoneal implanted L1210 lymphoid leukemia at the dose 75 mg/kg/day x 5 was determined and number of animals survived on 30 th day were reported; 3/8", "assay_type": "functional, Mus musculus", "how_it_was_run": "as §1"}, "L1210 [16]": {"tested_on": "L1210", "assay": "Antitumor activity in the mice with intraperitoneal implanted L1210 lymphoid leukemia at the dose 50 mg/kg/day x 5 was determined as percentage increase in the life span as compared with control tumor bearers", "assay_type": "functional", "settings": "Mus musculus, L1210, ip", "how_it_was_run": "as §1"}, "L1210 [17]": {"tested_on": "L1210", "assay": "Antitumor activity in the mice with intraperitoneal implanted L1210 lymphoid leukemia at the dose 75 mg/kg/day x 5 was determined as percentage increase in the life span as compared with control tumor bearers", "assay_type": "functional", "settings": "Mus musculus, L1210, ip", "how_it_was_run": "as §1"}, "L1210 [18]": {"tested_on": "L1210", "assay": "Antitumor activity in the mice with intraperitoneal implanted L1210 lymphoid leukemia at the dose 9.2 and 13.2 mg/kg/day x 5 was determined as percentage increase in the life span as compared with control tumor bearers", "assay_type": "functional, Mus musculus", "how_it_was_run": "as §1"}, "L1210 [19]": {"tested_on": "L1210", "assay": "Antitumor activity in the mice with intraperitoneal implanted L1210 lymphoid leukemia at the dose 100 mg/kg/day x 5 was determined as Survival time in days; Range is 10-16 days", "assay_type": "functional, Mus musculus", "how_it_was_run": "as §2"}, "L1210 [20]": {"tested_on": "L1210", "assay": "Antitumor activity in the mice with intraperitoneal implanted L1210 lymphoid leukemia at the dose 75 mg/kg/day x 5 was determined as Survival time in days; Range is 18-37 days", "assay_type": "functional, Mus musculus", "how_it_was_run": "as §1"}, "L1210 [21]": {"tested_on": "L1210", "assay": "Antitumor activity in the mice with intraperitoneal implanted L1210 lymphoid leukemia at the dose 9.2 and 13.2 mg/kg/day x 5 was determined as Survival time in days; Range is 13-24 days", "assay_type": "functional, Mus musculus", "how_it_was_run": "as §1"}, "L1210 [22]": {"tested_on": "L1210", "assay": "Antitumor activity in the mice with intraperitoneal implanted L1210 lymphoid leukemia at the dose 25 mg/kg/day x 5 was determined as Survival time in days; Range is 14-27 days", "assay_type": "functional, Mus musculus", "how_it_was_run": "as §2"}, "L1210 [23]": {"tested_on": "L1210", "assay": "Antitumor activity in the mice with intraperitoneal implanted L1210 lymphoid leukemia at the dose 18.7 and 26.6 mg/kg/day x 5 was determined as percentage increase in the life span as compared with control tumor bearers", "assay_type": "functional, Mus musculus", "how_it_was_run": "as §2"}, "L1210 [24]": {"tested_on": "L1210", "assay": "Antitumor activity in the mice with intraperitoneal implanted L1210 lymphoid leukemia at the dose 25 mg/kg/day x 5 was determined as percentage increase in the life span as compared with control tumor bearers", "assay_type": "functional", "settings": "Mus musculus, L1210, ip", "how_it_was_run": "as §2"}, "L1210 [25]": {"tested_on": "L1210", "assay": "Antitumor activity in the mice with intraperitoneal implanted L1210 lymphoid leukemia at the dose 9.2 and 13.2 mg/kg/day x 5 was determined and number of animals survived on 30 th day were reported; 0/6", "assay_type": "functional, Mus musculus", "how_it_was_run": "as §1"}, "L1210 [26]": {"tested_on": "L1210", "assay": "Antitumor activity in the mice with intraperitoneal implanted L1210 lymphoid leukemia at the dose of 100 mg/kg/day x 5 was determined as median survival of treated group compared to untreated; 16/11"}}, "data": [{"compound": "C[C@]12CCC(=O)C=C1CC[C@@H]1[C@@H]2CC[C@@]2(C)[C@H]1CC[C@]2(O)C(=O)COP(=O)(O)OC[C@H]1O[C@@H](n2ccc(N)nc2=O)[C@@H](O)[C@@H]1O", "values": [{"measurement": "T/C", "setting": "L1210 [1]", "value": 28.5}, {"measurement": "T/C", "setting": "L1210 [2]", "value": 18}, {"measurement": "T/C", "setting": "L1210 [3]", "value": 20.5}, {"measurement": "ILS at 100 mg/kg/day", "setting": "L1210 [4]", "value": 46, "unit": "%"}, {"measurement": "Weight change", "setting": "L1210 [5]", "value": 0.46, "unit": "g mouse-1"}, {"measurement": "ED 50", "setting": "L1210 [6]", "value": 80, "unit": "nM"}, {"measurement": "Weight change", "setting": "L1210 [7]", "value": -3.82, "unit": "g mouse-1"}, {"measurement": "Weight change", "setting": "L1210 [8]", "value": 1.55, "unit": "g mouse-1"}, {"measurement": "Weight change", "setting": "L1210 [9]", "value": -2.5, "unit": "g mouse-1"}, {"measurement": "Survivors", "setting": "L1210 [10]", "value": 0}, {"measurement": "Survivors", "setting": "L1210 [11]", "value": 0}, {"measurement": "Survivors", "setting": "L1210 [12]", "value": 0}, {"measurement": "Survival time", "setting": "L1210 [13]", "value": 14, "unit": "days"}, {"measurement": "Survivors", "setting": "L1210 [14]", "value": 0}, {"measurement": "Survivors", "setting": "L1210 [15]", "value": 3}, {"measurement": "ILS at 50 mg/kg/day", "setting": "L1210 [16]", "value": 141, "unit": "%"}, {"measurement": "ILS at 75 mg/kg/day", "setting": "L1210 [17]", "value": 200, "unit": "%"}, {"measurement": "ILS", "setting": "L1210 [18]", "value": 59, "unit": "%"}, {"measurement": "Survival time", "setting": "L1210 [19]", "value": 10, "unit": "days"}, {"measurement": "Survival time", "setting": "L1210 [20]", "value": 18, "unit": "days"}, {"measurement": "Survival time", "setting": "L1210 [21]", "value": 13, "unit": "days"}, {"measurement": "Survival time", "setting": "L1210 [22]", "value": 14, "unit": "days"}, {"measurement": "ILS", "setting": "L1210 [23]", "value": 77, "unit": "%"}, {"measurement": "ILS at 25 mg/kg/day", "setting": "L1210 [24]", "value": 90, "unit": "%"}, {"measurement": "Survivors", "setting": "L1210 [25]", "value": 0}, {"measurement": "T/C", "setting": "L1210 [26]", "value": 16}]}]}
